Data published in ChEMBL document CHEMBL1157543, “Synthesis and biological evaluation of polysulfated oligosaccharide glycosides as inhibitors of angiogenesis and tumor growth” (J Med Chem, 2010).
Calls of active or inactive are those of the source. The calls are words filed in the database; no cut-off is given here.

How the values were obtained:
[1] = target: T1, Heparanase (Homo sapiens, UniProt Q9Y251); test: Inhibition of human recombinant heparanase
T1 sequence (Q9Y251 whole entry): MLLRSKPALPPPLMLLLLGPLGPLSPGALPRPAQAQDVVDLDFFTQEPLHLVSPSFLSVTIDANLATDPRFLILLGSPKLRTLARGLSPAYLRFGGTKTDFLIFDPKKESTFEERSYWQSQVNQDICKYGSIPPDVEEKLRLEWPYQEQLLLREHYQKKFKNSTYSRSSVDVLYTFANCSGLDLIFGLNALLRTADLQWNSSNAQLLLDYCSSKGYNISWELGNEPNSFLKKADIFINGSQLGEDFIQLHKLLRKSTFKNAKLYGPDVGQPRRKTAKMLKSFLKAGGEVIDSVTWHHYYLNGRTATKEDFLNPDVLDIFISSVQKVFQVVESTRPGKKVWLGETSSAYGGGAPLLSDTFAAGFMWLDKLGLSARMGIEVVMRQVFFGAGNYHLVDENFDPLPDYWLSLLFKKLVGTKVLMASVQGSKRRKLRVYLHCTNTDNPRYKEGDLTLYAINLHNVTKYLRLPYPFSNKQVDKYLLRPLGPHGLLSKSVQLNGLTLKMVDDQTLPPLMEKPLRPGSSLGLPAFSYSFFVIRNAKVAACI
Procedure, shortened: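 Recombinant human heparanase assayed by ultrafiltration with 3H-labelled heparan sulfate as substrate (Km = 1.64 μM). Ki values with standard error were derived from inhibition response curves.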

[2] = Half life in Sprague-Dawley rat at 10 mg/kg, iv; type: ADME, organism-based; design: dose 10 mg/kg, route intravenous; settings: in vivo
Procedure, shortened: (§1)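 Male Sprague-Dawley rats (n = 2 per route), cannulated the day before. Compound given at 2.8 mg/mL in PBS: iv infusion over 5 min or sc between the scapulae, nominal 10 mg/kg. Arterial blood sampled up to 8 h into tubes with protease inhibitor, KF and EDTA; urine collected to 24 h. Plasma analyzed by LC-MS; noncompartmental analysis.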

[3] = Half life in Sprague-Dawley rat at 10 mg/kg, sc; type: ADME, organism-based; design: dose 10 mg/kg, route subcutaneous; settings: in vivo; procedure, shortened: as §1
[4] = tested on: B16; test: Antitumor activity against mouse B16 cells transplanted in C57/BL6 mouse assessed as reduction in tumor volume at 30 mg/kg for 7 days measured on day 10; type: functional; settings: read-out: TGI
Procedure, shortened: (§2)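 B16F1 cells grown in DMEM with 10% FCS, 5×10^5 cells in PBS implanted sc between the shoulder blades of C57 mice (n = 10). From day 3, compound given sc in PBS b.i.d. for 7 days at rotating sites. Tumors measured daily as l × w; p < 0.05 taken as significant.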

[5] = target: Fibroblast growth factor 2 (Homo sapiens, UniProt P09038); test: Binding affinity to FGF2 by surface plasmon-based solution affinity assay
Procedure, shortened: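 Surface plasmon resonance solution affinity assay on heparin-coated CM4 chips. FGF-2 binding run in HBS-EP containing 300 mM NaCl. Kd is the mean of at least duplicate measurements ± SD.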

[6] = Toxicity in rat aortic endothelium assessed as microvessel sprouts at 10 and 50 uM after 6 or 7 days; type: tissue-based, Sprague-Dawley, Aorta; settings: ex_vivo, 168 h
Procedure, shortened: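 Aortic ring viability check: on day 6 or 7, compound or medium was withdrawn and complete medium with VEGF (typically 10 ng/mL) was added for up to 7 more days. New microvessel sprouting was taken as a sign of viable tissue.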

[7] = tested on: HUVEC; test: Cytotoxicity against HUVEC; type: cell-based; settings: human
[8] = target: Fibroblast growth factor 1 (Homo sapiens, UniProt P05230); test: Binding affinity to FGF1 by surface plasmon-based solution affinity assay
Procedure, shortened: (§3)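 Surface plasmon resonance solution affinity assay on heparin-coated CM4 chips. Buffer: HBS-EP (10 mM HEPES pH 7.4, 150 mM NaCl, 3.0 mM EDTA, 0.005% polysorbate 20). Kd is the mean of at least duplicate measurements ± SD.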

[9] = tested on: B16; test: Antitumor activity against mouse B16 cells transplanted in C57/BL6 mouse assessed as reduction in tumor volume at 15 mg/kg for 7 days measured on day 10; type: functional; settings: read-out: TGI; procedure, shortened: as §2
[10] = tested on: Plasma; test: Anticoagulant activity in human plasma assessed as activated partial thromboplastin time; type: functional
Procedure, shortened: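 Pooled normal human plasma spiked with compound in PBS at 0.1 mg/mL (methods give a 0–100 μg/mL range); APTT elevation measured. Normal range 26–36 s. Values are means of two determinations.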

[11] = Plasma clearance in Sprague-Dawley rat at 10 mg/kg, iv and 10 mg/kg, sc; type: ADME, organism-based; procedure, shortened: as §1
[12] = target: T2, Vascular endothelial growth factor A, long form (Homo sapiens, UniProt P15692); test: Binding affinity to VEGF by surface plasmon-based solution affinity assay; procedure, shortened: as §3
T2 sequence (P15692 whole entry): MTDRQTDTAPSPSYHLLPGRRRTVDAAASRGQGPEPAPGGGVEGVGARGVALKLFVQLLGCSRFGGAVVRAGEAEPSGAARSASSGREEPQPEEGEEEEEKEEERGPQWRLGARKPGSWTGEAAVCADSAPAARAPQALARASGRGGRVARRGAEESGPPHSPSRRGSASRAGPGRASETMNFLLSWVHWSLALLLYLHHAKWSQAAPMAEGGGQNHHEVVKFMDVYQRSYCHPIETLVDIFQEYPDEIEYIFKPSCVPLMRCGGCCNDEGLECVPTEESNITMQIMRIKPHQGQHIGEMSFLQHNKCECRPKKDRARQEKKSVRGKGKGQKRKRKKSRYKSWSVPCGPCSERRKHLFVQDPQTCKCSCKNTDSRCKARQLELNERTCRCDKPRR

[13] = tested on: Plasma; test: Anticoagulant activity in human plasma by heptest; type: functional
Procedure, shortened: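 Heptest clot assay. Plasma (centrifuged 1800g, 10 min, used within 30 min) incubated with compound 2 min at 37 °C. Factor Xa added, 2 min at 37 °C, then clotting started with Recalmix; read on a ball coagulometer. Normal range 13–20 s; means of two determinations.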

[14] = tested on: Aorta; test: Inhibition of angiogenesis in Sprague-Dawley rat aortic endothelium at 50 uM; type: functional, tissue-based
Procedure, shortened: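 Sprague-Dawley rats (2–4 months old): bisected 1 mm thoracic aortic rings embedded in Matrigel in EBM-2 with 2% FCS, no heparin. Compound added in triplicate, medium replenished every 48 h. Microvessel sprouting scored semiquantitatively by two assessors up to day 8. One-way ANOVA with Dunnett's test.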

[15] = Bioavailability in Sprague-Dawley rat at 10 mg/kg, sc; type: ADME, organism-based; settings: in vivo; procedure, shortened: as §1
[16] = Apparent volume of distribution in Sprague-Dawley rat at 10 mg/kg, iv and 10 mg/kg, sc; type: ADME, organism-based; settings: in vivo, read-out: Vz; procedure, shortened: as §1

Fibroblast growth factor 1, sequence (P05230 whole entry): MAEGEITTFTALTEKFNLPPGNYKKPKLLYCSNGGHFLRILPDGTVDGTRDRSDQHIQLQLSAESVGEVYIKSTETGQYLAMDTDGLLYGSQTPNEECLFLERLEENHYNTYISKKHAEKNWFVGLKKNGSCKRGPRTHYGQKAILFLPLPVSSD
Fibroblast growth factor 2, sequence (P09038 143-288 limits assumed): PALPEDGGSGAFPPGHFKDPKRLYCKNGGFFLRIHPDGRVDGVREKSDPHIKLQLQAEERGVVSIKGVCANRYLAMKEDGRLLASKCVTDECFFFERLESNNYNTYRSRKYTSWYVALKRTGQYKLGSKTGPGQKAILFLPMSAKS

SMILES	Ki [1] [nM]	half-life [2] [h]	half-life [3] [h]	inhibition in vivo at 30 mg/kg [4] [%]	Kd [5] [nM]	Activity [6]	LC50 [7] [nM]	Kd [8] [nM]	inhibition in vivo at 15 mg/kg [9] [%]	Time [10] [s]	clearance [11] [mL/min/kg]	Kd [12] [nM]	Activity [13] [s]	Activity [14]	bioavailability [15] [%]	Vd [16] [L/kg]
CCCCCCCCO[C@H]1O[C@H](COS(=O)(=O)[O-])[C@@H](OS(=O)(=O)[O-])[C@H](OS(=O)(=O)[O-])[C@@H]1O[C@H]1O[C@H](COS(=O)(=O)[O-])[C@@H](OS(=O)(=O)[O-])[C@H](O[C@H]2O[C@H](COS(=O)(=O)[O-])[C@@H](OS(=O)(=O)[O-])[C@H](O[C@H]3O[C@H](COS(=O)(=O)[O-])[C@@H](OS(=O)(=O)[O-])[C@H](O[C@H]4O[C@H](COS(=O)(=O)[O-])[C@@H](OS(=O)(=O)[O-])[C@H](OS(=O)(=O)[O-])[C@@H]4OS(=O)(=O)[O-])[C@@H]3OS(=O)(=O)[O-])[C@@H]2OS(=O)(=O)[O-])[C@@H]1OS(=O)(=O)[O-].[Na+].[Na+].[Na+].[Na+].[Na+].[Na+].[Na+].[Na+].[Na+].[Na+].[Na+].[Na+].[Na+].[Na+].[Na+].[Na+]	350	1.1	1.1	94	82	Toxic	> 100000	0.161	42	250.8	1.4	1.5	124.4	Active		
CCCCCCCCO[C@H]1O[C@H](COS(=O)(=O)[O-])[C@@H](OS(=O)(=O)[O-])[C@H](OS(=O)(=O)[O-])[C@@H]1O[C@H]1O[C@H](COS(=O)(=O)[O-])[C@@H](OS(=O)(=O)[O-])[C@H](O[C@H]2O[C@H](COS(=O)(=O)[O-])[C@@H](OS(=O)(=O)[O-])[C@H](O[C@H]3O[C@H](COS(=O)(=O)[O-])[C@@H](OS(=O)(=O)[O-])[C@H](OS(=O)(=O)[O-])[C@@H]3OS(=O)(=O)[O-])[C@@H]2OS(=O)(=O)[O-])[C@@H]1OS(=O)(=O)[O-].[Na+].[Na+].[Na+].[Na+].[Na+].[Na+].[Na+].[Na+].[Na+].[Na+].[Na+].[Na+].[Na+]	330	1.7	1.7	86	160	Toxic	> 100000	0.118	64	96.7	0.2	18	79.5		67	0.026
